From ChEMBL document CHEMBL1133161 (J Med Chem, 2000)
Where “and” joins values, the source holds several entries; their conditions need not be identical. Equal entries are not always repeated.

Tests used:
[1] = biological target: Norepinephrine transporter (Rattus norvegicus, UniProt Q9WTR4); experiment: Inhibition of [3H]NE uptake by Norepinephrine transporter of rat occipital cortex synaptosomes; type: subcellular, Brain
How it was run: (§1)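 Rat parietal and occipital cortex P2 synaptosomes in ice-cold modified KRH buffer; preincubated with drug 30 min at 37 °C, then [3H]NE 8-10 nM added for 5 min. Stopped with cold Na-free glucosamine buffer, then filtered; scintillation counting. Specific uptake defined with 3 µM desipramine. Ki from IC50 using Km 54 nM. Six drug concentrations in triplicate, 2-5 experiments.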

Rattus norvegicus [2] = organism: Rattus norvegicus; experiment: Compound was evaluated for its ability to antagonizing norepinephrine (NE) high affinity uptake was determined using [3H]NE on synaptosomes prepared from rat occipital cortices.; type: functional; details: Brain; how it was run: as §1
[3] = biological target: Sodium-dependent serotonin transporter (Rattus norvegicus, UniProt P31652); experiment: Inhibition of [3H]5-HT uptake by Serotonin transporter of rat midbrain or parietal synaptosomes; type: subcellular, Brain
Sequence of Sodium-dependent serotonin transporter (P31652 whole entry): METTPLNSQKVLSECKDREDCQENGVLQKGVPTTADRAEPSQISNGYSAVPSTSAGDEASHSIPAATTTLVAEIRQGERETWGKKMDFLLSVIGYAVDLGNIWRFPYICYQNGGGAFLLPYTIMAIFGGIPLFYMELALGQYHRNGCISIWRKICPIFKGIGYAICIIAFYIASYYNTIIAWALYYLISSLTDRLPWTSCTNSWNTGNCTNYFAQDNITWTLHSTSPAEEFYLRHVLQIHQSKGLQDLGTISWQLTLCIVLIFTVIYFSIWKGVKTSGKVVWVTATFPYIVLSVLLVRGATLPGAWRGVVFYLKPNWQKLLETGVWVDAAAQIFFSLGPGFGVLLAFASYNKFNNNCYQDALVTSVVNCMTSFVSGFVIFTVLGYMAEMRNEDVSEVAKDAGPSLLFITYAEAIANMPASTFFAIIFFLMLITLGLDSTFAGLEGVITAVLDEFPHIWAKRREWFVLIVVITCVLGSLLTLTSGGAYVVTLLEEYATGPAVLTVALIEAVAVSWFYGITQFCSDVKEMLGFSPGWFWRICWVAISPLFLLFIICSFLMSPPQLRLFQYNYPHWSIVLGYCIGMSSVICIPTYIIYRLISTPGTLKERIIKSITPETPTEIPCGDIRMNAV
How it was run: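 Rat midbrain P2 synaptosomes in modified KRH buffer; preincubated with drug 30 min at 37 °C, then [3H]5-HT 4-5 nM for 5 min. Stopped with cold Na-free glucosamine buffer, then filtered; scintillation counting. […] Ki from IC50 using Km 53 nM. Six drug concentrations in triplicate, 2-5 experiments.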

Rattus norvegicus [4] = organism: Rattus norvegicus; experiment: Compound was evaluated for its ability to antagonizing serotonin high affinity uptake was determined using [3H]5-HT on synaptosomes prepared from rat midbrain or parietal cortices.; type: functional; details: Brain
[5] = biological target: Monoamine transporters; serotonin & dopamine (Rattus norvegicus) (UniProt P31652+P23977); experiment: Relative affinity for dopamine over 5-HT transporters; type: protein assay
Sequence of Monoamine transporters; serotonin & dopamine (Rattus norvegicus) (P23977 whole entry, looked up): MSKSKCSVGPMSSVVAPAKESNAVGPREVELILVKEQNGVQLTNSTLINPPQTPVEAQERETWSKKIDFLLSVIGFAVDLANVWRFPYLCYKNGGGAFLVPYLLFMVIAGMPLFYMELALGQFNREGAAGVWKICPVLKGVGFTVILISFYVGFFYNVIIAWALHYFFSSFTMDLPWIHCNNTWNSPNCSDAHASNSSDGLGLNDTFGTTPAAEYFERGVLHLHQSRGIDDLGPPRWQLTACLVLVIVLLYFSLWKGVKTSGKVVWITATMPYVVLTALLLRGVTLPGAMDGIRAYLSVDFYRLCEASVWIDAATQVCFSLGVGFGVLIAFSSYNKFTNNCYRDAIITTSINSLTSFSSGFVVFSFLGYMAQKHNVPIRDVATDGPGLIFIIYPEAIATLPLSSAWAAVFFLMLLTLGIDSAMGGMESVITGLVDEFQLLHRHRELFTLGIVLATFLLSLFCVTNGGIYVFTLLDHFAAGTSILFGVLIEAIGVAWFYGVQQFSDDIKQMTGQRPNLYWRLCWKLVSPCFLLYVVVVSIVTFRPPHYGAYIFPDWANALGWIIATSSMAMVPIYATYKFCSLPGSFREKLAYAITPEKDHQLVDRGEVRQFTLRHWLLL
Sequence of Monoamine transporters; serotonin & dopamine (Rattus norvegicus) (P31652 whole entry, looked up): as the sequence (P31652 whole entry) above
How it was run: (§2)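 Selectivity ratios calculated from Ki values of the rat synaptosomal [3H]DA, [3H]NE and [3H]5-HT uptake inhibition assays.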

[6] = biological target: Sodium-dependent dopamine transporter (Rattus norvegicus, UniProt P23977); experiment: Inhibition of [3H]DA uptake by dopamine transporter of rat striata synaptosomes; type: subcellular, Brain
Sequence of Sodium-dependent dopamine transporter (P23977 whole entry): as the sequence (P23977 whole entry, looked up) above
How it was run: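 Rat striatum homogenised in 0.32 M sucrose, P2 synaptosomes resuspended in KRH buffer; preincubated with drug 30 min at 37 °C, then [3H]DA 3-5 nM final for 5 min. Stopped with cold Na-free glucosamine buffer, then filtered; scintillation counting. Six concentrations in triplicate, 2-5 experiments.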

[7] = biological target: Monoamine transporters; Norepinephrine & serotonin (Rattus norvegicus) (UniProt P31652+Q9WTR4); experiment: Relative affinity for norepinephrine over 5-HT transporters; type: protein assay; how it was run: as §2
Rattus norvegicus [8] = organism: Rattus norvegicus; experiment: Compound was evaluated for its ability to inhibit the uptake of dopamine(DA) into nerve ending using [3H]DA on synaptosomes obtained from dissected rat striata.; type: functional; details: Brain
Rattus norvegicus [9] = organism: Rattus norvegicus; experiment: Compound was evaluated for its ability to antagonizing norepinephrine (NE), high affinity uptake was determined using [3H]NE on synaptosomes prepared from rat occipital cortices.; details: Brain

Sequence of Norepinephrine transporter (Q9WTR4 whole entry): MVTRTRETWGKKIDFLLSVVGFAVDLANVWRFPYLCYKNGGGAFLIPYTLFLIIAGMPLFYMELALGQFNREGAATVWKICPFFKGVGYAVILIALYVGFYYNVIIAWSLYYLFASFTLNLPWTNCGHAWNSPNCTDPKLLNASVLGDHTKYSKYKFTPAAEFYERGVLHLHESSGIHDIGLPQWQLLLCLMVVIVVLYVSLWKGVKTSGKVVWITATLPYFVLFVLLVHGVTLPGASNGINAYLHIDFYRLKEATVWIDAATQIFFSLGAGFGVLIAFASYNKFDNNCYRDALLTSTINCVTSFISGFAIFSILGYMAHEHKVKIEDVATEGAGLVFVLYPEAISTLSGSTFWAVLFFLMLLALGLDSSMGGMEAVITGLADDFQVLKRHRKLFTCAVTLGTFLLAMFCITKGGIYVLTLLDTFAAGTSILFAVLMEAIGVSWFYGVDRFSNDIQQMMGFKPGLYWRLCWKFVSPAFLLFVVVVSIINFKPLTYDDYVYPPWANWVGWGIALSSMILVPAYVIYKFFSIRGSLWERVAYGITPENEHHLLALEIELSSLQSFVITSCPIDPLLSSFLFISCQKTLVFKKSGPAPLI

| Structure (SMILES) | Ki [1] | IC50 (Rattus norvegicus [2]) | Ki [3] | IC50 (Rattus norvegicus [4]) | Ratio [5] | Ki [6] | Ratio [7] | IC50 (Rattus norvegicus [8]) | IC50 (Rattus norvegicus [9]) |
| --- | --- | --- | --- | --- | --- | --- | --- | --- | --- |
| C=Cc1ccc([C@H]2CCN(C)C[C@H]2C(=O)OC)cc1 | 175 nM | 204 nM | 138 nM | 155 nM | – | – | – | – | – |
| C=CCc1ccc([C@H]2CCN(C)C[C@H]2C(=O)OC)cc1 | > 1000 nM | > 1200 nM | 309 nM | 334 nM | 3.1 | 964 nM | > 3.5 | > 1000 nM | – |
| CCc1ccc([C@H]2CCN(C)CC2C(=O)OC)cc1 (stereo partly specified) | > 1100 nM | > 1300 nM | 255 nM | 275 nM | > 6 | > 1700 nM | > 4 | > 1800 nM | – |
| COC(=O)[C@@H]1CN(C)CC[C@@H]1c1ccc2ccccc2c1 | 34 nM | – | 7.6 nM | 8.2 nM | 2.8 and 4.5 | 21 nM | – | 23 nM | – |
| COC(=O)[C@H]1CN(C)CC[C@@H]1c1ccc2ccccc2c1 | 241 nM | – | 42 nM | 46 nM | 22.6 | 947 nM | 5.7 | > 1000 nM | – |
| COC(=O)[C@@H]1CN(C)CC[C@H]1c1ccc2ccccc2c1 | 27 nM | – | 192 nM | 209 nM | 0.45 | 87 nM | 0.14 | 94 nM | – |
| COC(=O)[C@H]1[C@@H](OC(=O)c2ccccc2)C[C@@H]2CC[C@H]1N2C [COCAINE] | – | – | – | – | – | – | – | – | 127 nM |
| COC(=O)[C@@H]1CNCC[C@H]1c1ccc2ccccc2c1 | 30 nM | 34 nM | 3.5 nM | 3.9 nM | 26 | 90 nM | 8.6 | 97 nM | – |
| COC(=O)[C@@H]1CN(C)CC[C@@H]1c1cccc2ccccc12 | 281 nM | 337 nM | 101 nM | 113 nM | 3 | 304 nM | 2.8 | 326 nM | – |
| C#Cc1ccc([C@H]2CCN(C)C[C@H]2C(=O)OC)cc1 | 364 nM | 399 nM | 175 nM | 189 nM | 1.1 | 187 nM | 2.1 | 213 nM | – |
| CNCCC(Oc1ccc(C(F)(F)F)cc1)c1ccccc1 (stereo unspecified) [FLUOXETINE] | – | 193 nM | – | 8.1 nM | – | – | – | > 4500 nM | – |
| COC(=O)[C@H]1CN(C)CC[C@H]1c1ccc2ccccc2c1 | 38 nM | – | 12 nM | 13 nM | 23 | 271 nM | 3.2 | 293 nM | – |
| COC(=O)[C@@H]1CN(C)CC[C@@H]1c1ccc(Cl)cc1 | 88 nM | 101 nM | 391 nM | 440 nM | 0.18 | 69 nM | 0.23 | 75 nM | – |
| COC(=O)[C@@H]1CN(C)CC[C@@H]1c1ccc(-c2ccccc2)cc1 | 203 nM | 239 nM | 62 nM | 67 nM | 2.8 | 173 nM | 3.3 | 184 nM | – |
